{"data": "Measured values gathered from unrelated publications", "PIK3CA H1047L": "Phosphatidylinositol 4,5-bisphosphate 3-kinase catalytic subunit alpha isoform (PIK3CA, Homo sapiens, UniProt P42336, H1047L)", "PIK3CA": "Phosphatidylinositol 4,5-bisphosphate 3-kinase catalytic subunit alpha isoform (PIK3CA, Homo sapiens, UniProt P42336)", "PIK3CA H1047Y": "Phosphatidylinositol 4,5-bisphosphate 3-kinase catalytic subunit alpha isoform (PIK3CA, Homo sapiens, UniProt P42336, H1047Y)", "PIK3CA C420R": "Phosphatidylinositol 4,5-bisphosphate 3-kinase catalytic subunit alpha isoform (PIK3CA, Homo sapiens, UniProt P42336, C420R)", "PIK3CA M1043I": "Phosphatidylinositol 4,5-bisphosphate 3-kinase catalytic subunit alpha isoform (PIK3CA, Homo sapiens, UniProt P42336, M1043I)", "PIK3CA E545A": "Phosphatidylinositol 4,5-bisphosphate 3-kinase catalytic subunit alpha isoform (PIK3CA, Homo sapiens, UniProt P42336, E545A)", "note": "Lines come from different studies, so protocols differ."}
{"SMILES": "C=CC(=O)N1CCC(C(=O)NCC(=O)N2CCN(c3nc(-c4cnc(N)nc4C(F)F)nc(N4CCOCC4)n3)CC2)CC1", "target": "PIK3CA H1047L", "test": "binding, competition with immobilised ligand", "conditions": "1 µM", "remaining binding [%]": 0.45}
{"SMILES": "CN(CCCC(F)(F)F)c1nccc(-c2cnn3ncccc23)n1", "target": "PIK3CA", "test": "binding", "conditions": "1 µM", "remaining binding [%]": 100}
{"SMILES": "CO[C@@H](C)c1c(Nc2ccc([C@@H](N(C)C(=O)C3CCS(=O)(=O)CC3)C(F)(F)F)cc2)cnc2cc(Cl)nn12", "target": "PIK3CA H1047L", "test": "cell-free assay, competition with immobilised ligand", "conditions": "1 µM", "remaining binding [%]": 98}
{"SMILES": "Nc1ncc2c(n1)-c1c([nH]c3ccc(C#CC4CC4)cc13)CCCC2", "target": "PIK3CA H1047Y", "test": "binding, competition with immobilised ligand", "conditions": "1 µM", "remaining binding [%]": 75}
{"SMILES": "CCC(=O)N[C@H]1CC[C@@H](C(=O)N(C)c2ccc(-c3nc4ccccc4o3)cc2)C1", "target": "PIK3CA C420R", "test": "cell-free assay, competition with immobilised ligand", "conditions": "1 µM", "remaining binding [%]": 92}
{"SMILES": "O=C(Nc1c[nH]nc1C(=O)NC1CCNCC1)c1cc(F)cc(F)c1", "target": "Phosphatidylinositol 4,5-bisphosphate 3-kinase catalytic subunit alpha isoform (PIK3CA, Homo sapiens, UniProt P42336, E542K)", "test": "binding, competition with immobilised ligand", "conditions": "1 µM", "remaining binding [%]": 88}
{"SMILES": "CN(C)c1ncc(F)c(-c2cnn3ncccc23)n1", "target": "Phosphatidylinositol 4,5-bisphosphate 3-kinase catalytic subunit alpha isoform (PIK3CA, Homo sapiens, UniProt P42336, Q546K)", "test": "binding", "conditions": "1 µM", "remaining binding [%]": 86}
{"SMILES": "O=C(c1ccc(Nc2nccc(-c3cc4ccccc4s3)n2)cc1)N1CCC(N2CCCC2)CC1", "target": "PIK3CA H1047L", "test": "binding, competition with immobilised ligand", "conditions": "1 µM", "remaining binding [%]": 100}
{"SMILES": "c1cnn2ncc(-c3ccnc(N4CCC45COC5)n3)c2c1", "target": "PIK3CA C420R", "test": "binding", "conditions": "1 µM", "remaining binding [%]": 71}
{"SMILES": "CN(C(=O)c1ccccc1)c1cc(N(C)c2ccc3c(c2)CCc2ccc(C(=O)NCCN4CCOCC4)cc2C3=O)ccc1F", "target": "Phosphatidylinositol 4,5-bisphosphate 3-kinase catalytic subunit alpha isoform (PIK3CA, Homo sapiens, UniProt P42336, I800L)", "test": "cell-free assay, competition with immobilised ligand", "conditions": "1 µM", "remaining binding [%]": 62}
{"SMILES": "N[C@@H]1CCN(c2nccc(-c3cnn4ncccc34)n2)C1", "target": "PIK3CA M1043I", "test": "binding", "conditions": "1 µM", "remaining binding [%]": 100}
{"SMILES": "Nc1cnc(N2CCc3cc(S(=O)(=O)Nc4c(F)cc(Cl)cc4F)cc(N4CCCC4=O)c32)nc1", "target": "PIK3CA H1047Y", "test": "cell-free assay, competition with immobilised ligand", "conditions": "1 µM", "remaining binding [%]": 100}
{"SMILES": "CN1CCN(c2ccc(Nc3nccc(-c4cccc([N+](=O)[O-])c4)n3)cc2C(F)(F)F)CC1", "target": "PIK3CA C420R", "test": "binding", "conditions": "10 µM", "remaining binding [%]": 53}
{"SMILES": "O=C(NCCCN1CCOCC1)c1ccc(Nc2ncc(Cl)c(-c3ccc(Cl)s3)n2)cc1", "target": "PIK3CA H1047L", "test": "binding, competition with immobilised ligand", "conditions": "1 µM", "remaining binding [%]": 100}
{"SMILES": "Cc1nccc(COC(=O)N2C[C@@H]3[C@@H](CNC(=O)c4ccc5[nH]nnc5c4)[C@@H]3C2)n1", "target": "PIK3CA H1047Y", "test": "cell-free assay, competition with immobilised ligand", "conditions": "1 µM", "remaining binding [%]": 82}
{"SMILES": "O=C(c1ccc(Nc2ncc(Cl)c(-c3ccc(Cl)s3)n2)cc1)N1CCC(N2CCCC2)CC1", "target": "PIK3CA M1043I", "test": "binding, competition with immobilised ligand", "conditions": "1 µM", "remaining binding [%]": 100}
{"SMILES": "F[C@@H]1CCN(c2nccc(-c3cnn4ncccc34)n2)C1", "target": "PIK3CA", "test": "binding", "conditions": "1 µM", "remaining binding [%]": 100}
{"SMILES": "COc1cnc(Nc2cccc(S(N)(=O)=O)c2)nc1N1CCN(c2ccccc2)CC1", "target": "PIK3CA", "test": "binding, competition with immobilised ligand", "conditions": "1 µM", "remaining binding [%]": 98}
{"SMILES": "Cc1cnn2ncc(-c3ccnc(N(C)C)n3)c2c1", "target": "PIK3CA H1047Y", "test": "binding", "conditions": "1 µM", "remaining binding [%]": 98}
{"SMILES": "CCCOc1ccc([C@@H]2[C@@H](C(=O)O)[C@H](c3ccc4c(c3)OCO4)CN2CC(=O)Nc2c(CC)cccc2CC)cc1", "target": "PIK3CA E545A", "test": "cell-free assay, competition with immobilised ligand", "conditions": "1 µM", "remaining binding [%]": 92}
{"SMILES": "COc1ccnn2ncc(-c3ccnc(N(C)C)n3)c12", "target": "PIK3CA E545A", "test": "binding", "conditions": "1 µM", "remaining binding [%]": 93}
{"SMILES": "O=c1nc(-c2ccccn2)sc2ccccc12", "target": "PIK3CA M1043I", "test": "cell-free assay, competition with immobilised ligand", "conditions": "1 µM", "remaining binding [%]": 100}
